CHRM4 agonist = human M4 muscarinic receptor agonists, primary screen, CHO-K1 cells, Fluo-8 calcium fluorescence; CHO-K1 hM4/Gqi5; vehicle 0%, full acetylcholine response 100%; activation, % at 3 µM; 360,000 tested, 0.14% active; AID 624127, 2012; Muscarinic acetylcholine receptor M4 (Homo sapiens), P08173;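 active = activation above the run mean over all test wells plus 3 SD, cut at about 32% in these data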;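 also: peak over basal fluorescence ratio per well then scaled between controls; 0% = DMSO wells and 100% = acetylcholine at EC100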
M4 antag = human M4 muscarinic receptor antagonists, primary screen, CHO cells, Fluo-8 calcium fluorescence. Muscarinic acetylcholine receptor M4 (Homo sapiens), P08173. CHO-hM4 cells, ACh EC80. AID 624125, 2012. inhibition, % at 3 µM. 360,000 tested, 0.73% active;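 active = inhibition above its plate's cutoff, the mean inhibition of sample wells plus 3 SD, cut at about 27% in these data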;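 also: 0% = acetylcholine EC80 with DMSO and 100% = DMSO without agonist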
M5 PAM = human M5 muscarinic receptor positive allosteric modulators, primary screen, CHO-K1 cells, Fluo-8 calcium fluorescence | CHO-K1 hM5, ACh EC20 PAM; 0% = ACh EC20, 100% = ACh EC100 | activation, % at 3 µM | AID 624038, 2012 | 360,000 tested, 0.3% active | Muscarinic acetylcholine receptor M5 (Homo sapiens), P08912;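 active = activation above the run cutoff, the mean activation of all test compounds plus 3 SD, cut at about 18% in these data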
Target sequence (P08912 whole entry, looked up): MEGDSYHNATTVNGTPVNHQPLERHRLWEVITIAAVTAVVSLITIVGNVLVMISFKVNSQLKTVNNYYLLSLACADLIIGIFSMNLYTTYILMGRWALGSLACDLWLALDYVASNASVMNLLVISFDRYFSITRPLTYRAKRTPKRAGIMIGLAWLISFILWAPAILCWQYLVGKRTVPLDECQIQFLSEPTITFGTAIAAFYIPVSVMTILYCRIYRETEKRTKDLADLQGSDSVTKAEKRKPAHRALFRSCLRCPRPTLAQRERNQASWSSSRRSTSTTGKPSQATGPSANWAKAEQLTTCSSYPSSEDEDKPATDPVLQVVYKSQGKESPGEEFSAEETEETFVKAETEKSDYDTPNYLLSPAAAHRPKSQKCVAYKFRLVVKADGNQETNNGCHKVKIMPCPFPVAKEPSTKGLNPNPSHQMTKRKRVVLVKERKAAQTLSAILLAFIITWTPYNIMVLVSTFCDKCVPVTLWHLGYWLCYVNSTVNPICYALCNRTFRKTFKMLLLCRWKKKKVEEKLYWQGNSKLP
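Assay system: CHO-K1 hM5 cells / Incubation: Fluo-8 loading 80 min at 37 °C plus 30 min room temperature / Technique: Fluo-8 calcium dye fluorescence, kinetic read / Repeats: single replicate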
CHRM5 agonist = human M5 muscarinic receptor agonists, primary screen, CHO-K1 cells, Fluo-8 calcium fluorescence | Muscarinic acetylcholine receptor M5 (Homo sapiens), P08912 | CHO-K1 hM5 cells; 0% DMSO wells, 100% maximal acetylcholine response | 360,000 tested, 0.19% active | activation, % at 3 µM;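 active = activation above the run's mean over test compounds plus 3 SD, cut at about 23% in these data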;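 also: signal is peak over basal fluorescence ratio across the kinetic read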
M5 antag = human M5 muscarinic receptor antagonists, primary screen, CHO cells, Fluo-8 calcium fluorescence. Muscarinic acetylcholine receptor M5 (Homo sapiens), P08912. CHO-hM5 cells, ACh EC80. inhibition, % at 3 µM. 360,000 tested, 0.59% active. AID 624040, 2012;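 active = inhibition above a per-plate cutoff, the mean of that plate's test compounds plus 3 SD, cut at about 27% in these data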;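 also: 0% = acetylcholine EC80 with DMSO and 100% = DMSO without agonist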
CHRM4 PAM = human M4 muscarinic receptor positive allosteric modulators, primary screen, CHO-K1 cells, Fluo-8 calcium fluorescence. Muscarinic acetylcholine receptor M4 (Homo sapiens), P08173. CHO-K1 hM4/Gqi5, ACh EC20; 0% = ACh EC20, 100% = maximal ACh. activation, % at 3 µM. 360,000 tested, 0.4% active. AID 624126, 2012;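 active = activation above its plate's cutoff, the mean activation of sample wells plus 3 SD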
An asterisk follows results filed as active. In the library only some 1.8% were active in any assay of this set; here they are far more common.

SMILES	CHRM4 agonist	M4 antag	M5 PAM	CHRM5 agonist	M5 antag	CHRM4 PAM
CCNC(=S)N/N=C/c1ccc(OCC(=O)Nc2ccc(OC)cc2)c(OC)c1	21	32*	-18	2	21	-25
O=C(c1cnn2c(C(F)F)cc(C3CC3)nc12)N1CCCC1	-3	21	2	3	4	34*
CC(=O)c1ccc(NC(=O)C[n+]2cccc(C)c2)cc1	1	-2	4	0	-9	0
CN1CCN(c2ccc(S(=O)(=O)N3CCOCC3)cc2NC(=O)Cc2ccccc2F)CC1	1	-4	6	1	3	4
Cc1ccc(C2C(C#N)=C(N)N(c3ncn[nH]3)C3=C2C(=O)CC(C)(C)C3)cc1 (centres undefined)	1	3	2	1	-3	5
N#CC(C#N)=C1C=CC=CN1/C(=C\c1ccco1)C(=O)c1ccccc1	2	30*	-3	-5	10	-12
COCCNC(=O)CN(C(=O)c1ccc(N2CCCC2)nc1)c1ccc(F)c(Cl)c1	0	-7	22*	7	-10	6
CCCCCCOc1ccc(/C(C)=N/NC2=NCCN2)cc1[N+](=O)[O-]	5	5	6	-2	-6	17
COc1nc(C)ccc1-c1noc(-c2ccco2)n1	-2	4	1	-1	-5	0
Cc1c(C(C)C)c(=O)n(-c2ccc(S(=O)(=O)NC3CCCCC3)cc2)n1C	15	2	-14	2	30*	-7
Cc1cccc(C)c1NC(=O)C1(C)CSCC(=O)N1CCCN1CCOCC1 (centres undefined)	0	-2	-1	0	6	8
COc1ccc2c(c1)C(=O)N1[C@H]3c4cc(C)ccc4OC[C@@H]3[C@H](c3ccccc3)[C@]1(C)C(=O)N2	-1	34*	-23	-3	18	-10
COc1cc(/C=C2\CC/C(=C\c3ccc(OCCO)c(OC)c3)C2=O)ccc1OCCO	10	6	-17	55*	26	-10
Cc1ccc(NC(=S)c2nc3ccccc3[nH]2)cc1	-3	0	0	21	47*	20
CCN(CC)c1ncnc2c1ncn2Cc1c(Cl)cccc1Cl	1	-9	0	-3	-9	22*
COC(=O)c1ccc2[nH]c(C)cc(=O)c2c1	0	55*	1	-3	-2	-18
CC(=O)Nc1ccc(OCC(O)Cn2c3ccccc3c3ccccc32)c(C)c1 (centres undefined)	26	27*	-12	11	15	-11
Cc1cccnc1NC(=O)c1ccc(COc2ccccc2)o1	1	-2	1	-3	-1	-4
NC(=O)CCCn1c(C(=O)c2cc(Cl)c(N)c(Cl)c2)c2ccc(C(F)(F)F)cc2[n+]1[O-]	7	-9	-2	3	12	9
O=C1C=C(NNC(=O)c2ccncc2)CC(c2ccccc2)C1 (centres undefined)	31	13	-12	33*	8	-17
CCOC(=O)C1CCCN(C(=O)COc2ccccc2F)C1 (centres undefined)	2	2	-4	0	7	3
CSc1ccc2c(c1)N(CCC1CCCCN1C)c1ccccc1S2 (centres undefined)	19	98*	-19	4	100*	-19
CCOC(=O)C1[C@H]2C(=O)N(C(C)c3ccc(OC)cc3)C[C@]23C=C[C@H]1O3 (some centres undefined)	0	75*	-23	-7	22	-32

Bioassay records from PubChem.
